For one compound, IC50 results are on record in PubChem BioAssay AID624017 (Broad Institute, 2012).

Molecules are shown by their SMILES. pIC50: −log10 of the molar value.

The experiment relates to ldlA[mSR-BI] cells, [3H]cholesterol efflux to HDL. In words: inhibitors of SR-BI-mediated cholesterol efflux to HDL, dose response, mechanism study for SR-BI HDL uptake inhibitor project, ldlA[mSR-BI] cells, [3H]cholesterol, powder samples, set 2 (AID 624017). A digest of the protocol:
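Assay system: ldlA[mSR-BI] cells prelabelled with [3H]cholesterol / Buffer or medium: assay medium with 0.5% FAF-BSA, 25 mM HEPES pH 7.4 / Reagent: HDL as cholesterol acceptor, 100 µg/mL final / Doses: compound in 0.5% DMSO final / Incubation: 2-day label, 24 h equilibration, 1 h compound pretreatment, 2 h efflux / Signal: scintillation counting of medium and lysate [3H]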

The pIC50 is the IC50 on a negative log10 scale, so that one unit is a factor of ten. With `CC(C)NC(=O)Nc1ccc2c(c1)C(=O)N([C@H](C)CO)C[C@@H](C)[C@H](CN(C)S(=O)(=O)c1ccc(Cl)cc1)O2`, the pIC50 was 6.60.
